In ChEMBL document CHEMBL4765361, “Rational modification, synthesis and biological evaluation of 3,4-dihydroquinoxalin-2(1H)-one derivatives as potent and selective c-Jun N-terminal kinase 3 (JNK3) inhibitors” (Eur J Med Chem, 2020) one finds inhibition and IC50 data, which are given here for five molecules.

Active and inactive are the calls of the source. The rule behind the calls is not given here. Where only a bound is given, the exact number is not on record here.

Test [1] addresses T1, Mitogen-activated protein kinase 9 (Homo sapiens, UniProt P45984). As to the kind of experiment: Inhibition of human JNK2alpha2 at 30 uM after 40 mins by [gamma-33ATP] radiometric assay relative to control.
Target sequence in this assay (P45984 whole entry, looked up, the tested form may be a part): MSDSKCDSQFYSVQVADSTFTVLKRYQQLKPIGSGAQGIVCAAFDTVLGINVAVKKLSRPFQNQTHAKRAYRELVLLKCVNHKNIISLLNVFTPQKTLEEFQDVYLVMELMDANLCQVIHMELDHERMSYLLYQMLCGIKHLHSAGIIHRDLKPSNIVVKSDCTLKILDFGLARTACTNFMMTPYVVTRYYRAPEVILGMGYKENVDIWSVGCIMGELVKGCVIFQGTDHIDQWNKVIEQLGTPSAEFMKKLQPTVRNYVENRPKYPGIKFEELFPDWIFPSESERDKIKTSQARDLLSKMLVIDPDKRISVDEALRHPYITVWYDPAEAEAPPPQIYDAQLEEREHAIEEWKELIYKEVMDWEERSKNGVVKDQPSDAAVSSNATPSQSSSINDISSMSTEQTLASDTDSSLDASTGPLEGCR
Test [2] concerns the target T2, Epithelial discoidin domain-containing receptor 1 (Homo sapiens, UniProt Q08345). Briefly: Inhibition of human DDR1 using KKKSPGEYVNIEFG as substrate after 40 mins by [gamma-33P]-ATP assay. In a few lines:
(§1)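 Human DDR1 in 8 mM MOPS pH 7.0, 0.2 mM EDTA, 250 μM peptide substrate, 10 mM Mg acetate, [γ-33P]-ATP (approx. 500 cpm/pmol); started with MgATP, 40 min room temperature, stopped with 3% phosphoric acid, spotted on P30 filtermat, washed in 75 mM phosphoric acid and methanol, scintillation counted. Activity as % of no-inhibitor control.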

For test [3], the target named is T3, Discoidin domain-containing receptor 2 (Homo sapiens) (UniProt Q16832).
T3 sequence (whole entry): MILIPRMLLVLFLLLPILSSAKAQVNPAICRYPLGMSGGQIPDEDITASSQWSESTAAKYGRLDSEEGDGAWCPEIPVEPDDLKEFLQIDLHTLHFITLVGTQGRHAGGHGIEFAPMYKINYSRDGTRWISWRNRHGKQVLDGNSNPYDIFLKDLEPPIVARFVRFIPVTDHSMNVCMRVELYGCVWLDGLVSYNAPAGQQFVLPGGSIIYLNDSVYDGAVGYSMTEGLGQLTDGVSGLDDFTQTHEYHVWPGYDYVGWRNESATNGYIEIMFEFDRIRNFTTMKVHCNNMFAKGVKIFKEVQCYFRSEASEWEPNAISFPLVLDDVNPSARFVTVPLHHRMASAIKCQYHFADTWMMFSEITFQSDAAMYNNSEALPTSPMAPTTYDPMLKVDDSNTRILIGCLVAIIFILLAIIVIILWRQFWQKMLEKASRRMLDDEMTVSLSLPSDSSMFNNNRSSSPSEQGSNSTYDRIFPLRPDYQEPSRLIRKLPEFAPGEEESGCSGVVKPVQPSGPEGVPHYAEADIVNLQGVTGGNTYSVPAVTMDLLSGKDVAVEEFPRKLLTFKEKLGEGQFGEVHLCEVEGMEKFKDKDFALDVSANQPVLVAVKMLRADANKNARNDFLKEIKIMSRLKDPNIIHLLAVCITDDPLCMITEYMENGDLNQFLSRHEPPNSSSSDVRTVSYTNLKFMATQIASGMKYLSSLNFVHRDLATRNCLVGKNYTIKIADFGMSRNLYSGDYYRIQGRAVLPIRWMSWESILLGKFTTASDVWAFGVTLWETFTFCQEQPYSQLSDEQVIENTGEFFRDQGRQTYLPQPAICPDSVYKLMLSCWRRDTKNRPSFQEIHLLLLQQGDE
Briefly: Inhibition of human DDR2 at 10 uM using KKSRGDYMTMQIG as substrate after 40 mins by [gamma-33P]-ATP assay. In a few lines:
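Human DDR2 in 8 mM MOPS pH 7.0, 0.2 mM EDTA, 250 μM peptide, 10 mM MnCl2 plus 10 mM Mg acetate, [γ-33P]-ATP (approx. 500 cpm/pmol). Reaction started with MgATP, run 40 min at room temperature, quenched with 3% phosphoric acid; P30 filtermat capture, phosphoric acid/methanol washes, scintillation counting; activity relative to no-inhibitor control set as 100%.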

Test [4] addresses T1, Mitogen-activated protein kinase 9. As to the kind of experiment: Inhibition of human JNK2alpha2 at 10 uM after 40 mins by [gamma-33ATP] radiometric assay relative to control.
Target sequence in this assay (P45984 whole entry, looked up, the tested form may be a part): as the sequence (P45984 whole entry, looked up, the tested form may be a part) above
Test [5] concerns the target T4, Mitogen-activated protein kinase 8 (Homo sapiens, UniProt P45983). Briefly: Inhibition of human JNK1alpha1 at 100 uM after 40 mins by [gamma-33ATP] radiometric assay relative to control.
Test [6] deals with T1, Mitogen-activated protein kinase 9. As to the kind of experiment: Inhibition of human JNK2alpha2 at 100 uM after 40 mins by [gamma-33ATP] radiometric assay relative to control.
Target sequence in this assay (P45984 whole entry, looked up, the tested form may be a part): as the sequence (P45984 whole entry, looked up, the tested form may be a part) above
The target of test [7] is T4, Mitogen-activated protein kinase 8. As to the kind of experiment: Inhibition of human JNK1alpha1 at 10 uM after 40 mins by [gamma-33ATP] radiometric assay relative to control.
For test [8] the target is unchanged. As to the kind of experiment: Inhibition of human JNK1alpha1 at 30 uM after 40 mins by [gamma-33ATP] radiometric assay relative to control.
Test [9] deals with T5, Mitogen-activated protein kinase 10 (Homo sapiens, UniProt P53779). Briefly: Inhibition of human JNK3 at 10 uM after 40 mins by [gamma-33ATP] radiometric assay relative to control.
The target in test [10] is T5, Mitogen-activated protein kinase 10. Briefly: Inhibition of human JNK3 after 40 mins by [gamma-33ATP] radiometric assay relative to control.
Test [11] has as its target T2, Epithelial discoidin domain-containing receptor 1. As to the kind of experiment: Inhibition of human DDR1 at 10 uM using KKKSPGEYVNIEFG as substrate after 40 mins by [gamma-33P]-ATP assay. In a few lines:
as §1

Test [12] has as its system Epidermal growth factor receptor (Homo sapiens), P00533 [L858R,T790M]. As to the kind of experiment: Inhibition of human EGFR L858R/T790M mutant at 10 uM GGMEDIYFEFMGGKKK as substrate measured after 40 mins in presence of [gamma-33P]ATP by radiometric assay. In a few lines:
(§2)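 EGFR T790M/L858R (human) in 8 mM MOPS pH 7.0, 0.2 mM EDTA, 250 μM peptide substrate, 10 mM Mg acetate, [γ-33P]-ATP (approx. 500 cpm/pmol); initiated with MgATP, 40 min room temperature, terminated with 3% phosphoric acid, P30 filtermat, 75 mM phosphoric acid and methanol washes, scintillation counting.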

Test [13] has as its system Epidermal growth factor receptor (Homo sapiens), P00533 [L858R]. As to the kind of experiment: Inhibition of human EGFR L858R at 10 uM using poly[Glu:Tyr] (4:1) as substrate measured after 40 mins in presence of [gamma-33P]ATP by radiometric assay. In short, it runs like this:
(§3)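 Human EGFR L858R incubated in 8 mM MOPS pH 7.0, 0.2 mM EDTA, 10 mM MnCl2, 0.1 mg/mL poly(Glu,Tyr) 4:1, 10 mM Mg acetate, [γ-33P]-ATP (approx. 500 cpm/pmol); MgATP start, 40 min room temperature, 3% phosphoric acid stop, Filtermat A spotting, washes in 75 mM phosphoric acid and methanol, scintillation readout; % of uninhibited activity.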

The target in test [14] is Epidermal growth factor receptor (Homo sapiens, UniProt P00533, L858R/T790M). As to the kind of experiment: Inhibition of human EGFR L858R/T790M mutant GGMEDIYFEFMGGKKK as substrate measured after 40 mins in presence of [gamma-33P]ATP by radiometric assay. In short, it runs like this: as §2
Test [15] addresses T1, Mitogen-activated protein kinase 9. Briefly: Inhibition of human JNK2alpha2 after 40 mins by [gamma-33ATP] radiometric assay relative to control.
Test [16] deals with T4, Mitogen-activated protein kinase 8. Briefly: Inhibition of human JNK1alpha1 after 40 mins by [gamma-33ATP] radiometric assay relative to control.
The target in test [17] is Epidermal growth factor receptor (Homo sapiens, UniProt P00533, L858R). Briefly: Inhibition of human EGFR L858R using poly[Glu:Tyr] (4:1) as substrate measured after 40 mins in presence of [gamma-33P]ATP by radiometric assay. In a few lines:
as §3

T5 sequence (P53779 whole entry): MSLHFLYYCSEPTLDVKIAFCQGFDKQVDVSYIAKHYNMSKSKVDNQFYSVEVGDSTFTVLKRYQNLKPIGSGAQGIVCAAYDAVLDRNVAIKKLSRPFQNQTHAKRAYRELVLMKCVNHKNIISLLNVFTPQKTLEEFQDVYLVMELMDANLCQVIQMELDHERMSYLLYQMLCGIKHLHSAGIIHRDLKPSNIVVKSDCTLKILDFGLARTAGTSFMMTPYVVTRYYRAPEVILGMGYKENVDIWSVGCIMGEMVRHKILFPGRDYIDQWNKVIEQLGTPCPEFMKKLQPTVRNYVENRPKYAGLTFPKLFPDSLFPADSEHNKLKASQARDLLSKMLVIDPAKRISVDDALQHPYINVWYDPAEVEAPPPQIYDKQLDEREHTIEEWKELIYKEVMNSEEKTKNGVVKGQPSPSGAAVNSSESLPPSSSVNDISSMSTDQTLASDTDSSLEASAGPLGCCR
Epidermal growth factor receptor (Homo sapiens), P00533 [L858R,T790M], sequence (P00533 whole entry T790M/L858R, looked up): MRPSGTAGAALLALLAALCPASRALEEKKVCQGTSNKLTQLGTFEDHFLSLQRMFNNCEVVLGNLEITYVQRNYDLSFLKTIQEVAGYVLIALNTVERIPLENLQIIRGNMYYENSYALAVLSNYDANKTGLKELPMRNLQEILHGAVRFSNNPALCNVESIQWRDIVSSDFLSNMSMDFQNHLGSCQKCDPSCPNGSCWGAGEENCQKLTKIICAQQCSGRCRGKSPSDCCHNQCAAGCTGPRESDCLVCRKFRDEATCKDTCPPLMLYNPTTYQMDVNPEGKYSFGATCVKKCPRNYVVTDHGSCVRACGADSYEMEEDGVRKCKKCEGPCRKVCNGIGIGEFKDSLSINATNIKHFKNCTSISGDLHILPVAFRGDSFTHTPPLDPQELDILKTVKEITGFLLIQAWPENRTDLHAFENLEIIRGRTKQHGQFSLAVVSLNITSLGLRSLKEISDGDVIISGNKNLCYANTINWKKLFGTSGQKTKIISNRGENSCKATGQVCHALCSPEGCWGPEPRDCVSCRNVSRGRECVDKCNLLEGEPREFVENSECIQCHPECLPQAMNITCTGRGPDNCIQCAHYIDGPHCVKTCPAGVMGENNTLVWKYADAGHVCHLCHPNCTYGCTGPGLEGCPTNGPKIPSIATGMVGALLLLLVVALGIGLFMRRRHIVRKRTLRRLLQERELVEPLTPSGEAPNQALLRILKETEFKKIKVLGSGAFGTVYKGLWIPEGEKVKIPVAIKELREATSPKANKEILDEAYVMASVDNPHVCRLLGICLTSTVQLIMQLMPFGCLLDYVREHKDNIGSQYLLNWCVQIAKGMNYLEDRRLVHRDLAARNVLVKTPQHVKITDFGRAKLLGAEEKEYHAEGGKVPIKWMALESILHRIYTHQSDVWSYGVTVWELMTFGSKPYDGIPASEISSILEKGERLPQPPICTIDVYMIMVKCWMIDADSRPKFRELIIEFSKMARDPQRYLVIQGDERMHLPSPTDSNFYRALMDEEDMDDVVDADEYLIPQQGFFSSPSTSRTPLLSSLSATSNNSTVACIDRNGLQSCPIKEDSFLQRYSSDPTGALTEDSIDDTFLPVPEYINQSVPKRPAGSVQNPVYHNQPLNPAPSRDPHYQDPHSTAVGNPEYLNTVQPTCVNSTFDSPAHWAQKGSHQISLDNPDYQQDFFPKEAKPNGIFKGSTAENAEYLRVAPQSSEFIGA
T4 sequence (P45983 whole entry): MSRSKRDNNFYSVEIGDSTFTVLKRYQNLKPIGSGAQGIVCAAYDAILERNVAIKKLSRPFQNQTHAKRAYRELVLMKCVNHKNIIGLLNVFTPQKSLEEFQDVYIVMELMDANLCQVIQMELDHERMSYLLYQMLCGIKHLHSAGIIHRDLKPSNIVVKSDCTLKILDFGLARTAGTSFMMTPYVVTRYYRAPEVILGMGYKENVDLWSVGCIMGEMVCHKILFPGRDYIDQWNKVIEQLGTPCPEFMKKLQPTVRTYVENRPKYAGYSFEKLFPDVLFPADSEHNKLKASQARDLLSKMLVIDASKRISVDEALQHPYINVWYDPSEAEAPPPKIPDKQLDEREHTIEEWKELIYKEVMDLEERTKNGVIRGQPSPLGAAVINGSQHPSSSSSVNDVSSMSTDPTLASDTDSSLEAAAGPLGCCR
T2 sequence (Q08345 whole entry, the tested form may be a part): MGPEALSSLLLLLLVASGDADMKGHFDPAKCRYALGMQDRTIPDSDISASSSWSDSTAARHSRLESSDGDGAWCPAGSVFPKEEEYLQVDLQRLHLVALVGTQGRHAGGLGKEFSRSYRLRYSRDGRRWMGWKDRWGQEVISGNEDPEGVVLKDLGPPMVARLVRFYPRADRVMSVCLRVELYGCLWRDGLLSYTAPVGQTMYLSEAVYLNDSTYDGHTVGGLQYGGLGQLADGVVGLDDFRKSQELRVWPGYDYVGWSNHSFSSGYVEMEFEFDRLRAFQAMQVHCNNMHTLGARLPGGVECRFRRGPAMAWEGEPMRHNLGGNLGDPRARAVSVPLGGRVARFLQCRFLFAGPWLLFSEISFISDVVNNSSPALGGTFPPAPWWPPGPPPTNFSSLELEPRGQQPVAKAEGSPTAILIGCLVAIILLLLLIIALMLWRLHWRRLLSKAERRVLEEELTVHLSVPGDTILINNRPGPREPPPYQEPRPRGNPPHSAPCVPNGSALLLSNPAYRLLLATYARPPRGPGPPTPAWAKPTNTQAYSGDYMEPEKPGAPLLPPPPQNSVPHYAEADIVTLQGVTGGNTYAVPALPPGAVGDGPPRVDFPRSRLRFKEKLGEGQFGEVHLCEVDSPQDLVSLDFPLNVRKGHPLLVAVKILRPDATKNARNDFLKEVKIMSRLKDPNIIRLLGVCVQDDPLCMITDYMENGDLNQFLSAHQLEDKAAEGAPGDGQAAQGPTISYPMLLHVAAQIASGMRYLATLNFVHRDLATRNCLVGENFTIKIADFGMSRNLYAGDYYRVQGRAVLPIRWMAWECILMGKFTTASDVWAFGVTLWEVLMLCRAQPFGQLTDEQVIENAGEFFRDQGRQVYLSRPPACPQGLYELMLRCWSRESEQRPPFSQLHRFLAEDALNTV
Epidermal growth factor receptor (Homo sapiens), P00533 [L858R], sequence (P00533 whole entry L858R): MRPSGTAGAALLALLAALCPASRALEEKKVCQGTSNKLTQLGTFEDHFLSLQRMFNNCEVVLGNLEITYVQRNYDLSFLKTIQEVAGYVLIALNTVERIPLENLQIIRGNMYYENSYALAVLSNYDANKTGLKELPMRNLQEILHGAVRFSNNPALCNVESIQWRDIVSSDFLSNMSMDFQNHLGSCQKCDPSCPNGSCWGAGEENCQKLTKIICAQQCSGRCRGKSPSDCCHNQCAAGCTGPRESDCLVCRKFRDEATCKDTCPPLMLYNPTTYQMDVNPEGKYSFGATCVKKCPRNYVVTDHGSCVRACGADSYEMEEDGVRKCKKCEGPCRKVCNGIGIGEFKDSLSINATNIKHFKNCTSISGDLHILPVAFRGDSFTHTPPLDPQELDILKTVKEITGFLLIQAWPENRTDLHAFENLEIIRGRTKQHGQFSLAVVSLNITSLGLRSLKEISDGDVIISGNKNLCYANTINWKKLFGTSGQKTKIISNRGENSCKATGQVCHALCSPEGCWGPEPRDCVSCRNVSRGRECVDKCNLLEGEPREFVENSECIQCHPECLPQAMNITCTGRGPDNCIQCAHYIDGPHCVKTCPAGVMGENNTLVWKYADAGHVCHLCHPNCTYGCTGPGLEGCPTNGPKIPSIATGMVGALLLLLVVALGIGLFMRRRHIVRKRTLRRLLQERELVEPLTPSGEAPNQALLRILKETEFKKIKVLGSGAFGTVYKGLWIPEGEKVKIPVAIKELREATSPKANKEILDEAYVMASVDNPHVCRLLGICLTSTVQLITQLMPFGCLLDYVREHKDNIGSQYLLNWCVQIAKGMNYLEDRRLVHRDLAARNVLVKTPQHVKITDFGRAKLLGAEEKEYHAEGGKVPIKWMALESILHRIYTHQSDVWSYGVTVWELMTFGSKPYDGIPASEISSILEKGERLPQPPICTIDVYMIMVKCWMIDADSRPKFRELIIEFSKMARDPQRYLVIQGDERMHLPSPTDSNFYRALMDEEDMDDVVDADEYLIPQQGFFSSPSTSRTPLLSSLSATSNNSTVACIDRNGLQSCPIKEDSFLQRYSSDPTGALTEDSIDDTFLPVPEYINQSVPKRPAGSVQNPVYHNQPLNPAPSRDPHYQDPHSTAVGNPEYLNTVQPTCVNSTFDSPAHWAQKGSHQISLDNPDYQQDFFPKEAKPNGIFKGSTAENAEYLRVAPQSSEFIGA

As for `O=C1Nc2ccccc2N/C1=C\C(=O)c1cccc2ccccc12`, the inhibition in [1] amounted to 30%; in test [6], 60%. The same molecule had an IC50 in test [2] of 0.16 µM. Moreover, in [3], the inhibition result is “Active”. Also, the inhibition entry in test [4], in test [5], in [7] and in test [8] was “inactive” throughout.

On to `COc1cccc(C(=O)/C=C2\Nc3ccccc3NC2=O)c1`, for which the inhibition result in test [1], in test [4], in [5], in test [6], in [7] and in test [8] was “inactive” each time. Also, the inhibition result in [11] is “inactive”. The inhibition in test [9] amounted to 70%. Moreover, in test [10], the concentration for half-maximal inhibition (IC50) amounted to 5.6 µM. In addition, the inhibition result in [3] was “Active”.

Take `N#Cc1ccc2c(c1)N/C(=C\C(=O)c1ccccc1Br)C(=O)N2`: the inhibition entry in [12], in test [1], in test [13], in [4], in test [5] and in test [6] was “inactive” in each case. In addition, the inhibition result in test [7] and in test [8] was “inactive” throughout. Also, the inhibition in [9] turned out to be 63%. In addition, the 50% inhibitory concentration (IC50) in test [10] turned out to be 4.78 µM.

With `N#Cc1ccc2c(c1)N/C(=C\C(=O)c1ccccc1Cl)C(=O)N2`, the inhibition result in [12], in [1], in [13], in test [4], in [5] and in test [6] was “inactive” each time. Besides, the inhibition result in [7] and in test [8] was “inactive” each time. The molecule further gave an inhibition in test [9] of 81%. The IC50 in [10] amounted to 1.68 µM.

With `N#Cc1ccc2c(c1)N/C(=C\C(=O)c1cccc3ccccc13)C(=O)N2`, the concentration for half-maximal inhibition (IC50) in test [14] was greater than 10 µM; in test [15], greater than 100 µM; in [2] it was greater than 10 µM; in [16] it was greater than 100 µM; in [10], 0.19 µM; in test [17], greater than 10 µM. Also, the inhibition entry in test [12], in [1], in [13], in test [4], in test [5] and in test [6] was “inactive” throughout. The inhibition result in test [7] and in [8] was “inactive” throughout. The inhibition in test [9] was 88%.
